Experimental data from ChEMBL document CHEMBL1126731, “Structure-activity relationship studies with symmetric naphthalenesulfonic acid derivatives. Synthesis and influence of spacer and naphthalenesulfonic acid moiety on anti-HIV-1 activity” (J Med Chem, 1993).

Key:
[1] = tested on: Human immunodeficiency virus 1; experiment: Cytotoxicity against HIV-1 (HTLV-IIIB) in MT-4 cells; type: functional; conditions: Human immunodeficiency virus 1, MT4
Method in brief: (§1)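 MT-4 cells were infected with the HIV-1 strain named in the line and cultured with the test compound for 4 days. Viable cells were then counted by the MTT method. EC50 is the 50% effective antiviral concentration and CC50 the 50% cytotoxic concentration, each the mean of at least two separate experiments.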

[2] = tested on: Human immunodeficiency virus 1; experiment: Antiviral activity against HIV-1 (HTLV-IIIB) in MT-4 cells; type: functional, organism-based; conditions: Human immunodeficiency virus 1, MT4; method in brief: as §1
MT4 [3] = experiment: Antiviral activity against HIV-1 in MT-4 cells was evaluated by using a clinical strain (HE); type: functional, cell-based; conditions: Homo sapiens; method in brief: as §1
MT4 [4] = experiment: Cytotoxicity against HIV-1 in MT-4 cells was evaluated by using a clinical strain (HE); type: functional; conditions: Homo sapiens; method in brief: as §1
MOLT-4 [5] = experiment: Percentage inhibition of HIV-1-induced giant cell (syncytia) formation using MOLT-4 cell at 0.8 uM; type: functional; conditions: Homo sapiens
Method in brief: (§2)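 MOLT-4 cells (5×10^4/well) were cocultured with an equal number of chronically infected MOLT-4/HTLV-III_B cells at various compound concentrations for 24 h. Cell clusters were then broken by gentle pipetting, and giant cells were counted under the microscope.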

MOLT-4 [6] = experiment: Percentage inhibition of HIV-1-induced giant cell (syncytia) formation using MOLT-4 cell at 500 uM; type: functional; conditions: Homo sapiens; method in brief: as §2
MOLT-4 [7] = experiment: Percentage inhibition of HIV-1-induced giant cell (syncytia) formation using MOLT-4 cell at 20 uM; type: functional; conditions: Homo sapiens; method in brief: as §2
MOLT-4 [8] = experiment: Inhibition of HIV-1-induced giant cell (syncytia) formation using MOLT-4 cell; type: functional, cell-based; conditions: Homo sapiens; method in brief: as §2
MOLT-4 [9] = experiment: Percentage inhibition of HIV-1-induced giant cell (syncytia) formation using MOLT-4 cell at 4 uM; type: functional; conditions: Homo sapiens; method in brief: as §2
MOLT-4 [10] = experiment: Percentage inhibition of HIV-1-induced giant cell (syncytia) formation using MOLT-4 cell at 100 uM; type: functional; conditions: Homo sapiens; method in brief: as §2
[11] = tested on: Human immunodeficiency virus 1; experiment: Antiviral concentration against HIV-1 (HTLV-IIIB) in peripheral blood lymphocytes; type: functional, organism-based
[12] = tested on: Human immunodeficiency virus 1; experiment: Cytotoxic concentration against HIV-1 (HTLV-IIIB) in peripheral blood lymphocytes; type: functional

Row | Compound | CC50 [1] | EC50 [2] | other results
1 | O=S(=O)(O)c1cccc2ccc(OS(=O)(=O)c3ccc(-c4ccc(S(=O)(=O)Oc5ccc6cccc(S(=O)(=O)O)c6c5)cc4)cc3)cc12 | 100 µM | > 100 µM | 
2 | O=S(=O)(O)c1cc(S(=O)(=O)O)c2cc(NS(=O)(=O)c3cccc4c(S(=O)(=O)Nc5ccc6cc(S(=O)(=O)O)cc(S(=O)(=O)O)c6c5)cccc34)ccc2c1 | > 500 µM | 14 µM | 
3 | O=C(CCCCCCC(=O)Nc1ccc(S(=O)(=O)O)c2ccccc12)Nc1ccc(S(=O)(=O)O)c2ccccc12 | > 500 µM | > 500 µM | 
4 | O=S(=O)(O)c1cc(S(=O)(=O)O)c2cc(O)ccc2c1 | > 500 µM | > 500 µM | 
5 | O=C(Nc1ccc(S(=O)(=O)O)c2cccc(S(=O)(=O)O)c12)c1ccc(C(=O)Nc2ccc(S(=O)(=O)O)c3cccc(S(=O)(=O)O)c23)cc1 | > 500 µM | > 197 µM | 
6 | O=C(O)c1cc(NS(=O)(=O)c2cccc3c(S(=O)(=O)Nc4cc(C(=O)O)c(O)c(S(=O)(=O)O)c4)cccc23)cc(S(=O)(=O)O)c1O | > 500 µM | 52.5 µM | 
7 | Nc1cc(S(=O)(=O)O)cc2cc(S(=O)(=O)O)cc(O)c12 | > 529 µM | > 529 µM | 
8 | O=C(CCCCCCCCC(=O)Nc1cc(S(=O)(=O)O)cc2cc(S(=O)(=O)O)cc(O)c12)Nc1cc(S(=O)(=O)O)cc2cc(S(=O)(=O)O)cc(O)c12 [listing 1 of 2 here] |  |  | EC50 (MT4 [3]): 3.9 µM; CC50 (MT4 [4]): > 100 µM
9 | O=C(O)c1cc(NS(=O)(=O)c2cc(S(=O)(=O)Nc3cc(C(=O)O)c(O)c(S(=O)(=O)O)c3)cc(S(=O)(=O)Nc3cc(C(=O)O)c(O)c(S(=O)(=O)O)c3)c2)cc(S(=O)(=O)O)c1O | > 500 µM | 11 µM | 
10 | Nc1ccc(S(=O)(=O)O)c2ccccc12 | > 500 µM | > 500 µM | 
11 | Cc1cc(C)c(S(=O)(=O)Nc2cc(C(=O)O)c(O)c(S(=O)(=O)O)c2)c(C)c1S(=O)(=O)Nc1cc(C(=O)O)c(O)c(S(=O)(=O)O)c1 | > 500 µM | 57 µM | 
12 | O=C(CCCCCC(=O)Nc1ccc(S(=O)(=O)O)c2cccc(S(=O)(=O)O)c12)Nc1ccc(S(=O)(=O)O)c2cccc(S(=O)(=O)O)c12 | > 500 µM | 143 µM | 
13 | O=S(=O)(O)c1cc(S(=O)(=O)O)c2cc(NS(=O)(=O)c3ccc(-c4ccc(S(=O)(=O)Nc5ccc6cc(S(=O)(=O)O)cc(S(=O)(=O)O)c6c5)cc4)cc3)ccc2c1 | > 500 µM | 29.5 µM | inhibition at 0.8 µM (MOLT-4 [5]): 6%; EC50 (MT4 [3]): 8.1 µM; inhibition at 500 µM (MOLT-4 [6]): 100%; inhibition at 20 µM (MOLT-4 [7]): 34%; IC50 (MOLT-4 [8]): 29 µM; CC50 (MT4 [4]): > 100 µM; inhibition at 4 µM (MOLT-4 [9]): 21%; inhibition at 100 µM (MOLT-4 [10]): 100%
14 | O=C(CCCCCCC(=O)Nc1ccc(S(=O)(=O)O)c2cccc(S(=O)(=O)O)c12)Nc1ccc(S(=O)(=O)O)c2cccc(S(=O)(=O)O)c12 | > 500 µM | 242 µM | 
15 | Nc1ccc(S(=O)(=O)O)c2cccc(S(=O)(=O)O)c12 | > 500 µM | > 500 µM | 
16 | O=C(CCC(=O)Nc1ccc(S(=O)(=O)O)c2ccccc12)Nc1ccc(S(=O)(=O)O)c2ccccc12 | > 500 µM | > 500 µM | 
17 | O=C(CCCCCCC(=O)Nc1cc(S(=O)(=O)O)cc2cc(S(=O)(=O)O)cc(O)c12)Nc1cc(S(=O)(=O)O)cc2cc(S(=O)(=O)O)cc(O)c12 [listing 1 of 2 here] |  |  | EC50 (MT4 [3]): 2.2 µM; CC50 (MT4 [4]): > 100 µM

Row | Compound | CC50 [1] | EC50 [2] | other results
18 | O=C(O)c1cc(NS(=O)(=O)c2ccc(-c3ccc(S(=O)(=O)Nc4cc(C(=O)O)c(O)c(S(=O)(=O)O)c4)cc3)cc2)cc(S(=O)(=O)O)c1O | 247 µM | 52.5 µM | inhibition at 0.8 µM (MOLT-4 [5]): 3%; EC50 (MT4 [3]): 7.5 µM; inhibition at 500 µM (MOLT-4 [6]): 100%; inhibition at 20 µM (MOLT-4 [7]): 22%; IC50 (MOLT-4 [8]): 37 µM; CC50 (MT4 [4]): > 100 µM; inhibition at 4 µM (MOLT-4 [9]): 0%; inhibition at 100 µM (MOLT-4 [10]): 94%
19 | O=C(CCCCCCCCC(=O)Nc1ccc(S(=O)(=O)O)c2ccccc12)Nc1ccc(S(=O)(=O)O)c2ccccc12 | > 500 µM | > 500 µM | 
20 | O=S(=O)(O)c1cc(S(=O)(=O)O)c2cc(OS(=O)(=O)c3ccc(-c4ccc(S(=O)(=O)Oc5ccc6cc(S(=O)(=O)O)cc(S(=O)(=O)O)c6c5)cc4)cc3)ccc2c1 | 224 µM | 40 µM | 
21 | Cc1ccc(C(=O)Nc2ccc(S(=O)(=O)O)c3cc(S(=O)(=O)O)cc(S(=O)(=O)O)c23)cc1NC(=O)c1cccc(NC(=O)Nc2cccc(C(=O)Nc3cc(C(=O)Nc4ccc(S(=O)(=O)O)c5cc(S(=O)(=O)O)cc(S(=O)(=O)O)c45)ccc3C)c2)c1 [SURAMIN] |  |  | EC50 (MT4 [3]): 8 µM; CC50 (MT4 [4]): 47 µM
22 | O=S(=O)(O)c1cc(O)c2c(NS(=O)(=O)c3ccc(-c4ccc(S(=O)(=O)Nc5cc(S(=O)(=O)O)cc6cc(S(=O)(=O)O)cc(O)c56)cc4)cc3)cc(S(=O)(=O)O)cc2c1 | 320 µM | 8.3 µM | EC50 [11]: 9.2 µM; CC50 [12]: 38 µM
23 | O=S(=O)(O)c1cccc2ccc(OS(=O)(=O)c3cccc4c(S(=O)(=O)Oc5ccc6cccc(S(=O)(=O)O)c6c5)cccc34)cc12 | 144 µM | > 55 µM | 
24 | O=C(CCCCCCCCCCC(=O)Nc1ccc(S(=O)(=O)O)c2cccc(S(=O)(=O)O)c12)Nc1ccc(S(=O)(=O)O)c2cccc(S(=O)(=O)O)c12 | > 500 µM | 46 µM | 
25 | Cc1ccc(C(=O)Nc2ccc(S(=O)(=O)O)c3cc(S(=O)(=O)O)cc(S(=O)(=O)O)c23)cc1NC(=O)c1cccc(NC(=O)Nc2cccc(C(=O)Nc3cc(C(=O)Nc4ccc(S(=O)(=O)O)c5cc(S(=O)(=O)O)cc(S(=O)(=O)O)c45)ccc3C)c2)c1 [SURAMIN HEXASODIUM] | 250 µM | 8.2 µM | 
26 | O=S(=O)(O)c1cc(S(=O)(=O)O)c2cc(OS(=O)(=O)c3cccc4c(S(=O)(=O)Oc5ccc6cc(S(=O)(=O)O)cc(S(=O)(=O)O)c6c5)cccc34)ccc2c1 | > 500 µM | > 168 µM | 
27 | O=S(=O)(O)c1ccc2cc(OS(=O)(=O)c3ccc(-c4ccc(S(=O)(=O)Oc5cc6ccc(S(=O)(=O)O)cc6cc5S(=O)(=O)O)cc4)cc3)c(S(=O)(=O)O)cc2c1 | > 500 µM | 43 µM | 
28 | O=C(CCCCCCC(=O)Nc1cc(S(=O)(=O)O)cc2cc(S(=O)(=O)O)cc(O)c12)Nc1cc(S(=O)(=O)O)cc2cc(S(=O)(=O)O)cc(O)c12 [listing 2 of 2 here] | 360 µM | 2.9 µM | EC50 [11]: 1.3 µM; inhibition at 0.8 µM (MOLT-4 [5]): 6%; CC50 [12]: 20 µM; inhibition at 500 µM (MOLT-4 [6]): 100%; inhibition at 20 µM (MOLT-4 [7]): 96%; IC50 (MOLT-4 [8]): 6.4 µM; inhibition at 4 µM (MOLT-4 [9]): 31%; inhibition at 100 µM (MOLT-4 [10]): 100%
29 | O=C(CCCCCCCCC(=O)Nc1ccc(S(=O)(=O)O)c2cccc(S(=O)(=O)O)c12)Nc1ccc(S(=O)(=O)O)c2cccc(S(=O)(=O)O)c12 | > 500 µM | 66.5 µM | 
30 | Nc1ccc2cc(S(=O)(=O)O)cc(S(=O)(=O)O)c2c1 | > 500 µM | > 500 µM | 
31 | O=C(CCCCCCCCCCC(=O)Nc1cc(S(=O)(=O)O)cc2cc(S(=O)(=O)O)cc(O)c12)Nc1cc(S(=O)(=O)O)cc2cc(S(=O)(=O)O)cc(O)c12 | 430 µM | 44 µM | inhibition at 0.8 µM (MOLT-4 [5]): 0%; EC50 (MT4 [3]): 12.5 µM; inhibition at 500 µM (MOLT-4 [6]): 100%; inhibition at 20 µM (MOLT-4 [7]): 40%; IC50 (MOLT-4 [8]): 26 µM; CC50 (MT4 [4]): > 100 µM; inhibition at 4 µM (MOLT-4 [9]): 11%; inhibition at 100 µM (MOLT-4 [10]): 100%
32 | O=S(=O)(O)c1ccc2cc(NS(=O)(=O)c3ccc(-c4ccc(S(=O)(=O)Nc5cc6ccc(S(=O)(=O)O)cc6cc5S(=O)(=O)O)cc4)cc3)c(S(=O)(=O)O)cc2c1 | > 500 µM | 41 µM | 
33 | O=C(CCCCCCCCC(=O)Nc1cc(S(=O)(=O)O)cc2cc(S(=O)(=O)O)cc(O)c12)Nc1cc(S(=O)(=O)O)cc2cc(S(=O)(=O)O)cc(O)c12 [listing 2 of 2 here] | > 100 µM | 3.9 µM | inhibition at 0.8 µM (MOLT-4 [5]): 0%; inhibition at 500 µM (MOLT-4 [6]): 100%; inhibition at 20 µM (MOLT-4 [7]): 35%; IC50 (MOLT-4 [8]): 29 µM; inhibition at 4 µM (MOLT-4 [9]): 30%; inhibition at 100 µM (MOLT-4 [10]): 100%
